High-throughput results: PubChem, several laboratories
HKDC1 inhibitor: blocks human hexokinase HKDC1 activity; Q2TB90; recombinant HKDC1, G6PDH/diaphorase resazurin coupled fluorescence; inhibition, % at 20 µM; actives 0.16% (n = 340,000);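 active means inhibition above about 35% when tested at 20 µM, limit read from the data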;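 further: plate controls were DMSO wells with enzyme for no effect and DMSO wells lacking enzyme for full effect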
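Material – in-house recombinant HK5 (HKDC1) enzyme · Quantity – HKDC1 at 5 µg/mL · Buffer or medium – pH 8.0 Tris buffer with 10 mM MgCl2 · Reagent – glucose with 1 mM ATP · Dosing – single 20 µM dose · Times – reaction time 90 min, room temperature, protected from light · Technique – resorufin fluorescence at 613 nm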
T cell modulator: T cell immune modulators affecting CD8 T cell-vesicle binding | 2C CD8+ T cell-vesicle binding, flow cytometry; stronger effect = lower value | response (vesicle binding), % at 7 µM | actives 0.068% (n = 330,000);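 active means response, share of CD8 T cells binding vesicles, and their 90th percentile fluorescence all below set limits, cut at about 80% in these data, passing the limit was not always enough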;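 further: values below 100% mean blocked vesicle binding to the CD8+ T cells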
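Read-out – percent CD8+ FL2 mean versus row control · System – murine 2C transgenic CD8+ T lymphocytes · Times – 1.5 h cell–vesicle binding at 37 °C, then 20 min icy labelling · Control set – naked vesicles low, QL9 vesicles with vehicle high · Detection – cytometric PE anti-B7-1 and Alexa647 anti-CD8 signals after 1% paraformaldehyde fixation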
ATG4B inh: blocks human ATG4B protease cleavage of LC3 substrate. ATG4B cleavage of LC3-PLA2, NBD-HPC fluorescence, 1 h. inhibition, % at 8.33 µM. actives 0.51% (n = 340,000). AID 504462; in the data active means inhibition above about 40%
PfG6PD inh: PfG6PD (Plasmodium falciparum) enzyme inhibition; PfGluPho enzyme, NADPH resazurin-diaphorase fluorescence; AID 504690; inhibition, % at 20 µM; actives 0.78% (n = 350,000);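 active means inhibition reaching at least a set limit at 20 µM in the primary screen, cut at about 59% in these data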;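 further: 0% = DMSO wells with substrate and 100% = DMSO wells lacking glucose-6-phosphate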
PKA-R1A act: PKA-R1A complex activation. P00514+P68181. PKA-R1A dissociation, Cy5-IP20 fluorescence polarization; scaled: DMSO 0%, 113 µM cGMP 100%. activation, % at 11.4 µM. actives 0.083% (n = 340,000). AID 504707;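 active means percent activation above the mean of all tested compounds plus 3 SD, cut at about 19% in these data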;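 further: higher means more PKAc released from R1A so a rise in polarization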
PKA-R2B act: activators of human PKA-R2B complex; actives 0.079% (n = 340,000); P22694+P31323; activation, % at 11.4 µM; AID 504700; PKA-R2B holoenzyme dissociation, Cy5-IP20 fluorescence polarization; R2B truncated from residue 108, S112A mutant; 0% DMSO only, 100% 113 µM cGMP;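 active means activation above a cutoff set at the mean over all compounds plus 3 SD, cut at about 18% in these data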;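 further: higher means more holoenzyme dissociation and a rise in polarization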
HKDC1 act conf2: confirmation of human HKDC1 activators; shares compounds with HKDC1 inhibitor; recombinant HKDC1, G6PDH/diaphorase resazurin fluorescence; stronger effect = lower value; inhibition, % at 20 µM; actives 14% (n = 740); AID 504708;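 active means inhibition at or below a set negative limit, negative inhibition meaning the enzyme was activated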
* hit, by the source's call; / = not tested or not shown. Most compounds without a hit are left out; they make up all but 1.6% or so of the library.

SMILES	HKDC1 inhibitor	T cell modulator	ATG4B inh	PfG6PD inh	PKA-R1A act	PKA-R2B act	HKDC1 act conf2
CCC(C)(C)NC(=O)C1CCC(CNS(=O)(=O)c2cccc3nsnc23)CC1 (stereo not drawn)	51.3*	251.4	-2.4	-0.7	-8.0	1.0	-11.5
COc1ccc(C(C)=O)cc1CSc1nc2ccccc2c(=O)n1-c1ccccc1	-6.1	466.6	35.1	13.6	2.2	-3.6	/
O=C(O)c1ccccc1C(=O)Nc1c(-c2ccccc2)nc2ccccn12	2.1	192.2	-3.2	-13.3	3.2	3.8	/
CC(C)CNC(=O)COC(=O)CNC(=O)c1cc(Cl)cc([N+](=O)[O-])c1	-51.8	336.1	-1.1	14.6	0.9	-5.2	-24.3
CC(=O)Nc1nonc1NC(C)=O	-5.2	315.0	1.5	-12.3	-2.0	-8.3	/
COc1cc2c(cc1OC)C(Cc1ccc(O)cc1)NCC2 (stereo not drawn)	-6.8	225.7	-1.1	15.8	5.4	-4.8	/
NS(=O)(=O)c1ccc(N=Nc2c(=O)[nH]n3c(=O)c4c([nH]c23)CCCC4)cc1	39.6*	189.3	-9.0	26.5	-2.0	-9.5	72.5
Cn1cnnc1SC1c2cccc3cccc(c23)C1NS(=O)(=O)c1ccccc1 (stereo not drawn)	-49.1	556.1	-10.7	-49.8	2.8	-6.7	-64.0*
Cc1cc2cc(CCNC(=O)c3ccc(S(=O)(=O)N4CCOCC4)cc3)c(=O)[nH]c2cc1C	41.4*	172.8	-13.3	32.0	-2.7	-7.7	45.0
COc1ccc(N(CCCN2C(=O)c3cccc4cccc(c34)C2=O)C(=O)c2cccnc2)cc1	35.6*	212.7	-3.9	8.5	-3.2	-13.1	23.3
Cc1cc(C)cc(-n2c(N)c(C(=O)Nc3c(C)n(C)n(-c4ccccc4)c3=O)c3nc4ccccc4nc32)c1	38.2*	257.3	-1.7	13.9	-2.0	-5.2	-32.7
CC(=O)n1cc(N(C(=O)CCl)c2ccccc2)c2ccccc21	34.9	424.7	4.8	-0.7	-11.8	-4.2	9.1
Cc1cc(C(=O)CCl)c(C)n1CCc1ccc(Cl)cc1	39.1*	643.0	7.9	17.4	4.5	5.9	9.8
CCC(c1ccccc1)C(CC)c1cc(O)c(O)c(O)c1 (stereo not drawn)	42.4*	/	9.2	38.5	-10.3	-4.6	35.8
O=C(CN1CCCc2ccccc21)N/N=C/c1ccc(O)cc1O	-43.3	71.7	2.5	-13.9	-0.7	-8.7	-34.1
Cc1ccc2nccc(C(=O)N3CCCC(Nc4ccc(F)cc4)C3)c2c1 (stereo not drawn)	-4.6	293.3	1.1	12.9	8.5	3.4	/
O=c1[nH]n2c(=O)c3c([nH]c2c1N=Nc1cccc(Cl)c1)CCC3	11.7	259.0	10.2	-4.8	-8.4	-5.1	/
Cc1ccc2cc(CCNC(=O)c3ccc(S(=O)(=O)N4CCCCC4)cc3)c(=O)[nH]c2c1	40.0*	324.4	-22.6	45.5	-13.0	-1.1	39.8
CCCC[n+]1c2ccccc2cc2ccccc21	41.9*	35.3	-0.1	53.9	-11.1	-11.6	-1.5
Cc1ccc(-n2nc(C)c3c2C(Br)C(C)(C)CC3=O)nc1 (stereo not drawn)	-2.1	/	3.7	20.9	-4.3	7.0	/
COC(=O)c1ccccc1NS(=O)(=O)c1c(C)noc1C	-2.8	202.8	-6.0	49.0	-10.0	-11.2	/
CN(C)CCCNC(=O)C[C@H]1C[C@H](C(=O)N2CCOCC2)[C@@]2(C)c3[nH]c4cc(-c5ccco5)ccc4c3CCN2C1=O	3.1	/	7.7	-4.7	-12.9	-3.5	/
CCOC(=O)c1c(NC(=O)c2ccccc2)sc2c1CCc1ccccc1-2	-3.2	178.4	-2.1	58.0	-23.1	-15.9	/
Cc1ccc(C)c(S(=O)(=O)Nc2ccc(O)c3ccccc23)c1	47.8*	351.5	-5.2	34.9	-11.1	5.3	24.9
CC1Cc2cccc3ccc(=O)n(c23)C1 (stereo not drawn)	2.9	/	16.3	19.6	-6.2	-2.0	/
